ChEMBL document CHEMBL1914406, “Inhibitory effect of novel 5-O-acyl juglones on mammalian DNA polymerase activity, cancer cell growth and inflammatory response” (Bioorg Med Chem, 2011)
The source made the active and inactive calls. The rule behind the calls is not given here.

Tested on: RAW264.7
Experiment: Cytotoxicity against mouse RAW264.7 cells at 5 uM
Assay type: cell-based
Conditions: raw264.7, 5 µM

SMILES	Activity
CCCCC/C=C\C/C=C\CCCCCCCC(=O)O [LINOLEIC ACID]	Non-toxic
CCCCCCCCCCCC(=O)O [DODECANOATE]	Non-toxic
CC(=O)O [ACETIC ACID]	Non-toxic
CCCCCCCCCCCCCCCCCC(=O)O [STEARIC ACID]	Non-toxic
CCC(=O)O [PROPIONIC ACID]	Non-toxic

Species: Bos taurus
Experiment: Inhibition of calf DNA polymerase alpha using bovine deoxyribonuclease 1-treated DNA and dNTP as the DNA template-primer and nucleotide substrate at 10 uM after 60 mins
Conditions: not given

SMILES	inhibition
CCCCC/C=C\C/C=C\CCCCCCCC(=O)O [LINOLEIC ACID]	inactive
CCCCCCCCCCCC(=O)O [DODECANOATE]	inactive
CC(=O)O [ACETIC ACID]	inactive
CCCCCCCCCCCCCCCCCC(=O)O [STEARIC ACID]	inactive
CCC(=O)O [PROPIONIC ACID]	inactive

Tested on: HCT-116
Experiment: Cytotoxicity against human HCT116 cells by WST-1 assay
Assay type: functional, cell-based
Conditions: not given
In short: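 HCT116 colon carcinoma cells (ATCC) grown in McCoy's 5A with 10% FBS, penicillin and streptomycin, 37 °C, 5% CO2. Plated at 1 × 10⁴ cells/well together with compound, which was diluted from a 10 mM DMSO stock into medium (final 0.5% DMSO). Incubated 24 h. Viability read by WST-1, expressed relative to untreated cells.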

SMILES	Activity
CCCCC/C=C\C/C=C\CCCCCCCC(=O)O [LINOLEIC ACID]	inactive
CCCCCCCCCCCC(=O)O [DODECANOATE]	inactive
CC(=O)O [ACETIC ACID]	inactive
CCCCCCCCCCCCCCCCCC(=O)O [STEARIC ACID]	inactive
CCC(=O)O [PROPIONIC ACID]	inactive

Molecular target: T1, DNA polymerase kappa (Homo sapiens) (UniProt Q9UBT6)
T1 sequence (whole entry): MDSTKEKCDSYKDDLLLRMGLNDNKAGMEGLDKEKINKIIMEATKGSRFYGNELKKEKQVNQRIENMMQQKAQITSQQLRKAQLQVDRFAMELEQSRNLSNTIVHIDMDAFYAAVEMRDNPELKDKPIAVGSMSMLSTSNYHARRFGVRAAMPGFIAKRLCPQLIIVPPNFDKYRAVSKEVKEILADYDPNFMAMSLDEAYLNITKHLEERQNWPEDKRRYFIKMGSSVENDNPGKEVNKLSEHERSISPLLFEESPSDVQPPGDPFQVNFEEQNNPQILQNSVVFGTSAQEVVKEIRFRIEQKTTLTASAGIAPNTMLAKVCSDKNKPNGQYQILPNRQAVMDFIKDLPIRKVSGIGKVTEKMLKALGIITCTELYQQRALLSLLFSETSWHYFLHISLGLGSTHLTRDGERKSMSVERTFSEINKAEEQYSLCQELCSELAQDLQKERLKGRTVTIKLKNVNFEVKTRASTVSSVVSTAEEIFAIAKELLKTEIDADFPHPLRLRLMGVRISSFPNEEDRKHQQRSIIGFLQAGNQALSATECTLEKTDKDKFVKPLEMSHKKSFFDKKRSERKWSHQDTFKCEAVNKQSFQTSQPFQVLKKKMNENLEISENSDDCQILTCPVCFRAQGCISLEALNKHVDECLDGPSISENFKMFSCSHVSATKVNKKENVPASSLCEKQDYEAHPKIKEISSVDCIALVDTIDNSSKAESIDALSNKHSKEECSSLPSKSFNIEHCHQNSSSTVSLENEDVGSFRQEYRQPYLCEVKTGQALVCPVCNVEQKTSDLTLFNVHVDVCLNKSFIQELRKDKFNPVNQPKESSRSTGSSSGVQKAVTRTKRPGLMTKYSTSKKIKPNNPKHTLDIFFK
Experiment: Inhibition of C-terminal His6-tagged human DNA polymerase kappa (amino acids 1 to 560) using bovine deoxyribonuclease 1-treated DNA and dNTP as the DNA template-primer and nucleotide substrate at 10 uM after 60 mins
Conditions: not given

SMILES	inhibition
CCCCC/C=C\C/C=C\CCCCCCCC(=O)O [LINOLEIC ACID]	inactive
CCCCCCCCCCCC(=O)O [DODECANOATE]	inactive
CC(=O)O [ACETIC ACID]	inactive
CCCCCCCCCCCCCCCCCC(=O)O [STEARIC ACID]	inactive
CCC(=O)O [PROPIONIC ACID]	inactive

Tested on: Mus musculus
Experiment: Antiinflammatory activity in mouse assessed as inhibition of TPA-induced mouse ear edema at 500 ug/ear administered 30 mins before TPA challenge measured after 7 hrs relative to untreated control
Assay type: functional, organism-based
Conditions: not given
In short: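 Compound (500 µg) applied to one mouse ear; 30 min later TPA (0.5 µg) applied to both ears. Edema scored after 7 h and expressed as percentage of edema. Mean ± SE, n = 6.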

SMILES	Activity
CCCCC/C=C\C/C=C\CCCCCCCC(=O)O [LINOLEIC ACID]	inactive
CCCCCCCCCCCC(=O)O [DODECANOATE]	inactive
CC(=O)O [ACETIC ACID]	inactive
CCCCCCCCCCCCCCCCCC(=O)O [STEARIC ACID]	inactive
CCC(=O)O [PROPIONIC ACID]	inactive

Molecular target: T2, DNA polymerase lambda (Homo sapiens) (UniProt Q9UGP5)
T2 sequence (whole entry): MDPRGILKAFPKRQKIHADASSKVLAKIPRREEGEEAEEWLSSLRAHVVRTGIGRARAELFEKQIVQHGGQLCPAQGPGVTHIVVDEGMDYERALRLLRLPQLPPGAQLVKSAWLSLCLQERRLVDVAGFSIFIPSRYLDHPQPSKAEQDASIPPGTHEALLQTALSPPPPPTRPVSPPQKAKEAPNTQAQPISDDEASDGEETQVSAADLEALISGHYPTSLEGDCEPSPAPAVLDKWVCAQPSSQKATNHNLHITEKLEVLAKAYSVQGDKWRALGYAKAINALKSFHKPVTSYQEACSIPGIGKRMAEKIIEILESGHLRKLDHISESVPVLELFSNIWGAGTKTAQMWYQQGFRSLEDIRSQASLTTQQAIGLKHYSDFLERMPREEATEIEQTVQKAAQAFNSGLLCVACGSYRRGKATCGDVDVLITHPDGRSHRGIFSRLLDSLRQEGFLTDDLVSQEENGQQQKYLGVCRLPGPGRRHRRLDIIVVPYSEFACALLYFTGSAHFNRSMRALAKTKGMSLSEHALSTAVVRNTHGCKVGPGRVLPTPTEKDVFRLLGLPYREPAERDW
Experiment: Inhibition of recombinant His-tagged human DNA polymerase lambda using bovine deoxyribonuclease 1-treated DNA and dNTP as the DNA template-primer and nucleotide substrate at 10 uM after 60 mins
Conditions: not given

SMILES	inhibition
CCCCC/C=C\C/C=C\CCCCCCCC(=O)O [LINOLEIC ACID]	inactive
CCCCCCCCCCCC(=O)O [DODECANOATE]	inactive
CC(=O)O [ACETIC ACID]	inactive
CCCCCCCCCCCCCCCCCC(=O)O [STEARIC ACID]	inactive
CCC(=O)O [PROPIONIC ACID]	inactive

Molecular target: T2, DNA polymerase lambda (Homo sapiens)
Experiment: Inhibition of recombinant His-tagged human DNA polymerase lambda using poly(dA)/oligo(dT)18 (A/T = 2/1) and dTTP as the DNA template-primer and nucleotide substrate at 10 uM after 60 mins
Conditions: not given
In short: (§1)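 Compound in DMSO, sonicated 30 s. Premixed 0 °C, 10 min with enzyme (0.05 units) in 50 mM Tris-HCl pH 7.5, 1 mM DTT, 50% glycerol, 0.1 mM EDTA, then added to standard reaction mixture. Template-primers: poly(dA)/oligo(dT)18 (2/1) for pols, oligo(dT)18 for TdT, poly(rA)/oligo(dT)18 for HIV-1 RT, with [3H]dTTP. 60 min at 37 °C (Taq 74 °C). Activity relative to no-inhibitor control; mean ± SE of three experiments.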

SMILES	inhibition
CCCCC/C=C\C/C=C\CCCCCCCC(=O)O [LINOLEIC ACID]	inactive
CCCCCCCCCCCC(=O)O [DODECANOATE]	inactive
CC(=O)O [ACETIC ACID]	inactive
CCCCCCCCCCCCCCCCCC(=O)O [STEARIC ACID]	inactive
CCC(=O)O [PROPIONIC ACID]	inactive

Species: Homo sapiens
Experiment: Inhibition of histidine-tagged human DNA polymerase gamma using bovine deoxyribonuclease 1-treated DNA and dNTP as the DNA template-primer and nucleotide substrate at 10 uM after 60 mins
Conditions: not given

SMILES	inhibition
CCCCC/C=C\C/C=C\CCCCCCCC(=O)O [LINOLEIC ACID]	inactive
CCCCCCCCCCCC(=O)O [DODECANOATE]	inactive
CC(=O)O [ACETIC ACID]	inactive
CC1=CC(=O)c2ccccc2C1=O	Active
CCCCCCCCCCCCCCCCCC(=O)O [STEARIC ACID]	inactive
CCC(=O)O [PROPIONIC ACID]	inactive

Tested on: not listed separately
Experiment: Cytotoxicity against mouse RAW264.7 cells
Assay type: cell-based
Conditions: read-out: LD50 (the source's name)

SMILES	CC50 [µM]
CCCCC/C=C\C/C=C\CCCCCCCC(=O)O [LINOLEIC ACID]	> 10
CCCCCCCCCCCC(=O)O [DODECANOATE]	> 10
CC(=O)O [ACETIC ACID]	> 10
CCCCCCCCCCCCCCCCCC(=O)O [STEARIC ACID]	> 10
CCC(=O)O [PROPIONIC ACID]	> 10

Molecular target: T1, DNA polymerase kappa (Homo sapiens)
Experiment: Inhibition of C-terminal His6-tagged human DNA polymerase kappa (amino acids 1 to 560) using poly(dA)/oligo(dT)18 (A/T = 2/1) and dTTP as the DNA template-primer and nucleotide substrate at 10 uM after 60 mins
Conditions: not given

SMILES	inhibition
CCCCC/C=C\C/C=C\CCCCCCCC(=O)O [LINOLEIC ACID]	inactive
CCCCCCCCCCCC(=O)O [DODECANOATE]	inactive
CC(=O)O [ACETIC ACID]	inactive
CCCCCCCCCCCCCCCCCC(=O)O [STEARIC ACID]	inactive
CCC(=O)O [PROPIONIC ACID]	inactive

Tested on: RAW264.7
Experiment: Antiinflammatory activity in mouse RAW264.7 cells assessed as inhibition of LPS-induced TNFalpha secretion at 5 uM treated 30 mins before LPS challenge measured after 24 hrs by ELISA
Assay type: functional, cell-based
Conditions: not given
In short: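 RAW264.7 cells in MEM with 4.5 g/L glucose, 10% FCS, 5 mM L-glutamine, at 37 °C in 5% CO2. Seeded at 5 × 10⁴ cells/well and grown 24 h. Compound (final 1 and 5 µM) given 30 min before 100 ng/mL LPS. After 24 h, TNF-α in the medium measured by ELISA, relative to the no-compound value (100%). Mean ± SE, n = 4.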

SMILES	Activity
CCCCC/C=C\C/C=C\CCCCCCCC(=O)O [LINOLEIC ACID]	inactive
CCCCCCCCCCCC(=O)O [DODECANOATE]	inactive
CC(=O)O [ACETIC ACID]	inactive
CCCCCCCCCCCCCCCCCC(=O)O [STEARIC ACID]	inactive
CCC(=O)O [PROPIONIC ACID]	inactive

Species: Homo sapiens
Experiment: Inhibition of histidine-tagged human DNA polymerase gamma using poly(dA)/oligo(dT)18 (A/T = 2/1) and dTTP as the DNA template-primer and nucleotide substrate at 10 uM after 60 mins
Conditions: not given
In short: as §1

SMILES	inhibition
CCCCC/C=C\C/C=C\CCCCCCCC(=O)O [LINOLEIC ACID]	inactive
CCCCCCCCCCCC(=O)O [DODECANOATE]	inactive
CC(=O)O [ACETIC ACID]	inactive
CC1=CC(=O)c2ccccc2C1=O	Active
CCCCCCCCCCCCCCCCCC(=O)O [STEARIC ACID]	inactive
CCC(=O)O [PROPIONIC ACID]	inactive

Species: Bos taurus
Experiment: Inhibition of calf DNA polymerase alpha using poly(dA)/oligo(dT)18 (A/T = 2/1) and dTTP as the DNA template-primer and nucleotide substrate at 10 uM after 60 mins
Conditions: not given
In short: as §1

SMILES	inhibition
CCCCC/C=C\C/C=C\CCCCCCCC(=O)O [LINOLEIC ACID]	inactive
CCCCCCCCCCCC(=O)O [DODECANOATE]	inactive
CC(=O)O [ACETIC ACID]	inactive
CCCCCCCCCCCCCCCCCC(=O)O [STEARIC ACID]	inactive
CCC(=O)O [PROPIONIC ACID]	inactive
